# LMPTP block – LMPTP phosphatase inhibitors, primary screen, biochemical, fluorescence intensity, uHTS; Low molecular weight phosphotyrosine protein phosphatase (Homo sapiens), P24666; recombinant LMPTP-A, OMFP fluorogenic substrate; inhibition, % at 20 µM; hit rate 0.22% among 360,000;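 active means compounds that cut the enzyme signal by at least half of the control window in the single-dose screen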;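 further: plate controls were DMSO wells with enzyme plus substrate for no effect and substrate without enzyme for full effect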
# Target sequence (P24666 whole entry, looked up): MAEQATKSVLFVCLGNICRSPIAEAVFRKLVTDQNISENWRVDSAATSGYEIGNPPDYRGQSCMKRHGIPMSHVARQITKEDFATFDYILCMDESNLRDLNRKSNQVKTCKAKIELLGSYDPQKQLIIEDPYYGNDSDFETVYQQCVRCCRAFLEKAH
#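 Assay system: LMPTP-A, protein tyrosine phosphatase of low molecular weight / Medium: pH 6.0 Bis-Tris buffer with DTT and Triton X-100 / Schedule: 50 min enzyme reaction at room temperature, protected from light / Measured by: endpoint fluorescence intensity from OMFP dephosphorylation / Read-out basis: % inhibition relative to no-enzyme and uninhibited control wells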
# DNMT1 inh – human DNMT1 methyltransferase inhibitors, primary screen, biochemical, molecular beacon, fluorescence, HinP1I cleavage, uHTS. DNA (cytosine-5)-methyltransferase 1 (Homo sapiens), P26358. inhibition (reported as % activation of signal), % at 10 µM. hit rate 0.83% among 360,000; in the data active means inhibition above about 50%
# Rpn11 block – Rpn11 (PSMD14) deubiquitinase inhibitors, primary screen, biochemical, fluorescence polarization, uHTS; 26S proteasome non-ATPase regulatory subunit 14 (Homo sapiens), O00487; human 26S proteasome, Ub4-pepOG fluorescence polarization; 20S core pre-blocked with epoxomicin; inhibition, % at 20 µM; hit rate 0.59% among 360,000; AID 588493, 2011;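 active means inhibition at 20 µM, scaled to each plate's controls, above about 33%, limit read from the data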
# Scp1 inh – Scp-1 phosphatase inhibitors, primary screen, biochemical, colorimetric, uHTS; Carboxy-terminal domain RNA polymerase II polypeptide A small phosphatase 1 (Homo …; Recombinant Scp1, phosphopeptide, malachite green phosphate absorbance; inhibition, % at 20 µM; hit rate 0.88% among 340,000; AID 493091, 2011;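 active means inhibition above about 50% at 20 µM, limit read from the data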;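 further: plate controls were DMSO wells with enzyme for no effect and wells lacking enzyme for full effect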
# Target sequence (Q9GZU7 76-261 limits assumed): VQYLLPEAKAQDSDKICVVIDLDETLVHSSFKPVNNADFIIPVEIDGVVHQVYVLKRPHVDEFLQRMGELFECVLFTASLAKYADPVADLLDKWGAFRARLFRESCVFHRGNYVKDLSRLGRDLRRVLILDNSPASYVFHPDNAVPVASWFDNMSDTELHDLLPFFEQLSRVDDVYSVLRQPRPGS
#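 System: SCP-1 catalytic domain; Reagent: Phospho 17-mer peptide substrate; Doses: one concentration, 20 µM, with 1.0% DMSO; Incubation: 45 min room-temperature reaction, 5 min colour, 30 min stabiliser; Signal: Phosphate-binding colour reagent, absorbance read at 630 nm.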
# SUMO1-SIM PPI – modulators of SUMO1 protein-protein interactions, primary screen, biochemical, uHTS | SUMO1 binding to a labelled peptide, TR-FRET, 1 h | inhibition, % at 20 µM | hit rate 0.33% among 360,000 | AID 602429, 2012; in the data active means inhibition above about 37%
# Target sequence (P63165 whole entry, looked up): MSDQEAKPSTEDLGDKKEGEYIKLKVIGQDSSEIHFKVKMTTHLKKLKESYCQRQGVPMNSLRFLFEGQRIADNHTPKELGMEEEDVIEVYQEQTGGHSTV
# STEP block – STEP phosphatase inhibitors, primary screen, biochemical, fluorescence intensity, uHTS; recombinant STEP, OMFP fluorogenic substrate; AID 588621, 2011; Tyrosine-protein phosphatase non-receptor type 5 (Homo sapiens), P54829; hit rate 0.25% among 360,000; inhibition, % at 20 µM;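 active means inhibition at 20 µM, scaled per plate between control wells, above about 37%, limit read from the data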;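 further: 0% = DMSO with enzyme and substrate and 100% = substrate only without enzyme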
#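 Test system: STEP tyrosine phosphatase / Reagent: OMFP at 25 µM / Doses: 20 µM, 1% DMSO / Read-out: percent inhibition scaled to no-enzyme and uninhibited-enzyme controls, plate-pattern corrected / Detection: FITC-channel fluorescence of OMFP product / Medium: Bis-Tris buffer pH 6.0, 2.5 mM DTT, 0.005% Tween 20 / Schedule: 20 min at room temperature, dark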
# DNMT1 interf DR – spectral interference with molecular beacon fluorescence, dose response, artefact control for DNMT1 inhibitor project, biochemical, fluorescent molecular beacon | IC50, µM | 200 tested, under 10 active | AID 602382, 2012 | spectral interference counter-screen | shares compounds with DNMT1 inh; call rule not given here
# DNMT1 inh conf – DNMT1 methyltransferase inhibitor retest, confirmation, biochemical, molecular beacon, fluorescence, single concentration. AID 602385, 2012. inhibition, % at 10 µM. shares compounds with DNMT1 inh. hit rate 8% among 2,300. DNMT1 molecular beacon HinP1I cleavage;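 active means average inhibition of at least 30% in the single-concentration confirmation test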
# DNMT1 interf – beacon fluorescence artifact counter-screen; shares compounds with DNMT1 inh; DNMT1 molecular beacon spectral interference counterscreen, fluorescence 485/520; activation (fluorescence interference), % at 10 µM; hit rate 1% among 2,300; AID 602387;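 active means activation of at least 30% at 10 µM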;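 further: DNMT1 catalytic domain with a HinP1I cleavage step and a FAM/dabcyl DNA beacon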
# Starred values were filed as active, the others as inactive; . = no result given. Shown are actives, neighbours in structure and some others; about 2.3% of the full set was active somewhere.
SMILES,LMPTP block,DNMT1 inh,Rpn11 block,Scp1 inh,SUMO1-SIM PPI,STEP block,DNMT1 inh conf,DNMT1 interf,others
CC12CCC3c4ccc(O)c([N+](=O)[O-])c4CCC3C1CCC2=O (stereo unspecified),31,78*,18,.,-8,-2,7,6,
O=c1cc(CCl)nc2sc3ccccc3n12,14,62*,-12,46,7,9,3,-2,
CC(/C=N\NC(=O)c1cc(C)oc1C)=C\c1ccccc1,0,72*,3,-4,-10,1,4,4,
COc1ccc2nc3cc(Cl)ccc3c(Nc3cc(C(C)C)c(O)cc3C)c2c1,5,-4,-2,-3,3,13,.,.,
CC(SC(C)C(=O)NN=Cc1cccc(Cl)c1)C(=O)NN=Cc1cccc(Cl)c1 (stereo unspecified),-1,65*,-7,-7,-1,0,6,7,
CC(=O)Nc1ccc(N2C(=O)c3cccc4c(O)ccc(c34)C2=O)cc1,-1,51*,-140,12,-105,-32,106*,99*,
CC(C)(C)OC(=O)NCc1ccc(NC(=O)c2nc[nH]c2C(=O)NCCCNC(=O)c2[nH]cnc2C(=O)Nc2ccc(CNC(=O)OC(C)(C)C)cc2)cc1,-4,60*,2,1,2,-4,1,-2,
Nc1nc(-c2ccco2)c(-c2ccco2)s1,25,51*,-37,0,32,0,3,29,
CCc1ccc(C2=NN(CCC(=O)NCc3cccs3)C(=O)CC2)cc1,-1,2,4,-2,2,5,.,.,
Cc1cc(NC(=O)c2cc(-c3ccccn3)nc3c(Cl)cccc23)no1,4,58*,-2,45,2,1,0,0,
COC(=O)c1ccccc1NC(=O)c1cc(-c2ccco2)on1,3,8,18,-1,-2,2,.,.,
CCOc1ccccc1NS(=O)(=O)c1cn(C)c(=O)n(C)c1=O,.,.,.,-7,.,.,.,.,
O=C(Nc1cnn(C23CC4CC(CC(C4)C2)C3)c1)c1cnn2c(C(F)(F)F)cc(-c3ccco3)nc12,3,58*,-1,9,0,8,-2,-2,
COc1ccccc1-c1ocnc1C(=O)N1CCN(S(=O)(=O)c2ccc(NC(C)=O)cc2)CC1,0,-2,-4,-5,3,2,.,.,
O=C(COc1cccc(C(F)(F)F)c1)NNC(=O)Cn1c(=O)cnc2ccccc21,-1,2,0,4,2,0,.,.,
CCc1nnc(NS(=O)(=O)c2ccc(NC(=S)NC(=O)/C=C/c3ccc(C(C)C)cc3)cc2)s1,4,62*,24,-10,27,0,33*,-4,DNMT1 interf DR=>99
O=C1N=C(N2CCOCC2)SC1=Cc1ccco1,-1,81*,18,-1,-16,-2,4,5,
CC(C)(C)C(=O)Nc1nnc(CC(=O)NCc2ccccc2)s1,0,61*,-15,-3,-2,10,7,4,
Cc1ccc(C2C(C#N)=C(N)N(N(C)C)C3=C2C(=O)CCC3)cc1 (stereo unspecified),0,79*,5,-17,2,-2,2,2,
CN(C)C(CNC(=O)C1CC(=O)N(Cc2ccccc2)C1)c1ccccc1 (stereo unspecified),-3,2,-2,-2,2,-1,.,.,
C/C(=N\NC(=O)c1cc(O)cc(O)c1)c1ccc(NC(=O)Cc2ccccc2)cc1,69*,85*,6,87*,78*,98*,51*,-2,DNMT1 interf DR=>99
Cc1c(NC2=NC(C)(C)Cc3ccccc32)c(=O)n(-c2ccccc2)n1C,-1,4,2,13,1,-2,.,.,
CC(C)CCN1CCN(Cc2ccon2)CC1CCO (stereo unspecified),0,-2,0,-9,1,-3,.,.,
Cc1nc(SCCC(C)C)c([N+](=O)[O-])[nH]1,-1,94*,2,3,-29,3,7,6,
CCC(Sc1nc2cc(OC)c(OC)cc2c(=O)n1CCc1ccc(OC)c(OC)c1)C(=O)NCCOC (stereo unspecified),-1,3,-8,0,2,-1,.,.,
SMILES,LMPTP block,DNMT1 inh,Rpn11 block,Scp1 inh,SUMO1-SIM PPI,STEP block,DNMT1 inh conf,DNMT1 interf,others
CC(C)(C)OC(=O)NCc1ccc(NC(=O)c2nc[nH]c2C(=O)NCCCCNC(=O)c2[nH]cnc2C(=O)Nc2ccc(CNC(=O)OC(C)(C)C)cc2)cc1,-3,61*,-3,-4,24,-6,0,1,
CC1(C(=O)NNC(=O)c2ccc(=O)oc2)CC1Br (stereo unspecified),-1,75*,16,28,21,8,4,3,
CC1=C(C(=O)Nc2ccccc2)C(c2ccc(C)o2)n2c(s/c(=C/c3ccccc3)c2=O)=N1 (stereo unspecified),1,84*,18,1,-7,1,3,0,
C[C@H](NC(=O)C1CC(=O)N(c2ccc3c(c2)OCO3)C1)C(=O)NC1CCCCC1 (stereo partly specified),-2,1,2,-1,3,-2,.,.,
Cc1cc(=O)oc(C)c1C(=O)NNC(=O)C1(C)CC1Br (stereo unspecified),-2,1,-8,-1,9,-3,.,.,
Cn1c(O)c(C2=c3ccccc3=NC2=O)[nH]c1=S,5,6,4,-5,-13,5,.,.,
Cc1nnc(SCC(=O)NCCc2ccccc2)s1,-1,6,8,0,2,-2,.,.,
COc1ccc2nc3ccccc3nc2c1NC(=O)c1ccc(Cl)cc1Cl,-4,57*,38,-4,-8,-50,29,37*,
O=C(C1=NOC(CNc2ncc(C(F)(F)F)cc2Cl)C1)N1CCOCC1 (stereo unspecified),-2,0,1,-3,1,3,.,.,
Cc1ccc(C)c(OCC(=O)Nc2cccc(S(=O)(=O)NC3=NCCCCC3)c2)c1,1,-2,1,4,13,0,.,.,

# Screening results (PubChem BioAssay)
